Test results published in ChEMBL document CHEMBL1833949, “High affinity sialoside ligands of myelin associated glycoprotein” (Bioorg Med Chem Lett, 2011).

What was measured:
[1] = biological target: T1, Myelin-associated glycoprotein (Homo sapiens, UniProt P20916); experiment: Inhibition of MAG -Fc chimera expressed in CHO cells using NeuAc alpha2-3Galbeta1-4GlcNAc-R coupled biotinylated polyacrylamide after 30 mins by ELISA; format: cell-based
T1 sequence (P20916 whole entry): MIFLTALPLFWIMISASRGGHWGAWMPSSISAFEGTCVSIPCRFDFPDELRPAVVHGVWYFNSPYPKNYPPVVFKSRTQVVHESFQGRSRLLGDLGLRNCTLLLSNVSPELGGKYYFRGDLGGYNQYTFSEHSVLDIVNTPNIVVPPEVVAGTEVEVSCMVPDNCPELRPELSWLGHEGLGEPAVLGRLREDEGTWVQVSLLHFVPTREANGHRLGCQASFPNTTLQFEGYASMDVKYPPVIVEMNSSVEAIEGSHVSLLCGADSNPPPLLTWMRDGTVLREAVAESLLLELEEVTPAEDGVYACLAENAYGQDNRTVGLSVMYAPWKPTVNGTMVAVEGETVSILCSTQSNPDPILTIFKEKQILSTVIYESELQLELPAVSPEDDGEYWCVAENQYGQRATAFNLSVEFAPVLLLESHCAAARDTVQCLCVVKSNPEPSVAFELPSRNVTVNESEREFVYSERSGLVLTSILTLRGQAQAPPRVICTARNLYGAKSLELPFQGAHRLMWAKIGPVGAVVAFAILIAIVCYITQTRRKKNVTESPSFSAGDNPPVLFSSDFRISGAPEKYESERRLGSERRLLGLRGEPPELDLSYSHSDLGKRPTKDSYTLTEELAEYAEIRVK
Method in brief: (§1)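 Each compound was run in triplicate and assayed on three separate days, each time alongside at least one other compound to check for drift. IC50 is the mean and standard deviation of the three separate assays.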

[2] = biological target: T1, Myelin-associated glycoprotein; experiment: Binding affinity to wild type MAG at 400 uM by Isothermal titration calorimetry
[3] = biological target: T1, Myelin-associated glycoprotein; experiment: Inhibition of MAG
Method in brief: as §1, with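 “Competition format: MAG-Fc chimera binding to a polymeric ligand adsorbed on plate wells, with the inhibitor titrated to give IC50. Each” for “Each”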

[4] = biological target: T1, Myelin-associated glycoprotein; experiment: Binding affinity to MAG
Method in brief: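 Competitive inhibition of MAG-Fc chimera binding to a polymeric ligand adsorbed in microplate wells, run in triplicate. Each compound was assayed three times on separate days, alongside at least one other compound, and the IC50 reported as mean and standard deviation. Apparent Kd values were calculated from IC50 against a reference ligand whose Kd was measured by isothermal titration calorimetry.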

SMILES | IC50 [1] [nM] | Kd [2] [nM] | IC50 [3] [µM] | Kd [4] [µM]
COC(=O)[C@@H](NC(C)=O)[C@@H](C)O[C@H]1O[C@H](CO[C@]2(C(=O)O)C[C@H](O)[C@@H](NC(C)=O)[C@H]([C@H](O)[C@H](O)CNC(=O)c3ccc(F)cc3)O2)[C@H](O)[C@H](O[C@@H]2O[C@H](CO)[C@H](O)[C@H](O[C@]3(C(=O)O)C[C@H](O)[C@@H](NC(C)=O)[C@H]([C@H](O)[C@H](O)CO)O3)[C@H]2O)[C@H]1NC(C)=O | 9 | 15 |  | 
CC(=O)N[C@H]1[C@@H](O[C@H](C)[C@H](N)C(=O)O)O[C@H](CO[C@]2(C(=O)O)C[C@H](O)[C@@H](NC(C)=O)[C@H]([C@H](O)[C@H](O)CO)O2)[C@H](O)[C@@H]1O[C@@H]1O[C@H](CO)[C@H](O)[C@H](O[C@]2(C(=O)O)C[C@H](O)[C@@H](NC(C)=O)[C@H]([C@H](O)[C@H](O)CO)O2)[C@H]1O |  |  | 0.3 | 
CC(=O)N[C@H]1[C@H](OCC[Si](C)(C)C)O[C@H](CO)[C@H](O)[C@@H]1O[C@@H]1O[C@H](CO)[C@H](O)[C@H](O[C@]2(C(=O)O)C[C@H](O)[C@@H](NC(C)=O)[C@H]([C@H](O)[C@H](O)CO)O2)[C@H]1O |  |  |  | 180
CC(=O)N[C@@H]1[C@@H](O[C@@H]2O[C@H](CO)[C@H](O)[C@H](O[C@]3(C(=O)O)C[C@H](O)[C@@H](NC(C)=O)[C@H]([C@H](O)[C@H](O)CO)O3)[C@H]2O)[C@@H](O)[C@@H](CO)O[C@H]1Sc1ccc(C)cc1 |  |  | 272 | 
CC(=O)N[C@H]1[C@H]([C@H](O)[C@H](O)CNC(=O)c2ccccc2)O[C@@](O[C@H]2[C@@H](O)[C@@H](CO)O[C@@H](O[C@H]3[C@@H](O)[C@@H](CO)O[C@@H](OCC[Si](C)(C)C)[C@@H]3O)[C@@H]2O)(C(=O)O)C[C@@H]1O |  |  |  | 32
O=C(CF)N[C@H]1[C@H]([C@H](O)[C@H](O)CNC(=O)c2ccccc2)O[C@@](OCc2cccc(F)c2F)(C(=O)O)C[C@@H]1O |  |  |  | 0.5
COC(=O)[C@@H](NC(C)=O)[C@@H](C)O[C@H]1O[C@H](CO[C@]2(C(=O)O)C[C@H](O)[C@@H](NC(C)=O)[C@H]([C@H](O)[C@H](O)CO)O2)[C@H](O)[C@H](O[C@@H]2O[C@H](CO)[C@H](O)[C@H](O[C@]3(C(=O)O)C[C@H](O)[C@@H](NC(C)=O)[C@H]([C@H](O)[C@H](O)CNC(=O)c4ccc(F)cc4)O3)[C@H]2O)[C@H]1NC(C)=O | 300 | 480 |  | 

Second part, led by results:

IC50 [1] [nM] | Kd [2] [nM] | IC50 [3] [µM] | SMILES | Kd [4] [µM]
7900 | 13000 |  | COC(=O)[C@@H](NC(C)=O)[C@@H](C)O[C@H]1O[C@H](CO[C@]2(C(=O)O)C[C@H](O)[C@@H](NC(C)=O)[C@H]([C@H](O)[C@H](O)CO)O2)[C@H](O)[C@H](O[C@@H]2O[C@H](CO)[C@H](O)[C@H](O)[C@H]2O)[C@H]1NC(C)=O | 
 |  | 52 | CC(=O)N[C@H]1[C@@H](OCc2ccccc2)O[C@H](CO)[C@H](O)[C@@H]1O[C@@H]1O[C@H](CO)[C@H](O)[C@H](O[C@]2(C(=O)O)C[C@H](O)[C@@H](NC(C)=O)[C@H]([C@H](O)[C@H](O)CO)O2)[C@H]1O | 
 |  | 1.2 | CC(=O)N[C@H]1[C@@H](O[C@H](C)[C@H](N)C(=O)O)O[C@H](CO)[C@H](O)[C@@H]1O[C@@H]1O[C@H](CO)[C@H](O)[C@H](O[C@]2(C(=O)O)C[C@H](O)[C@@H](NC(C)=O)[C@H]([C@H](O)[C@H](O)CO)O2)[C@H]1O | 
1200 | 1900 |  | COC(=O)[C@@H](NC(C)=O)[C@@H](C)O[C@H]1O[C@H](CO)[C@H](O)[C@H](O[C@@H]2O[C@H](CO)[C@H](O)[C@H](O[C@]3(C(=O)O)C[C@H](O)[C@@H](NC(C)=O)[C@H]([C@H](O)[C@H](O)CO)O3)[C@H]2O)[C@H]1NC(C)=O | 
650 | 1000 |  | COC(=O)[C@@H](NC(C)=O)[C@@H](C)O[C@H]1O[C@H](CO)[C@H](O)[C@H](O[C@@H]2O[C@H](CO)[C@H](O)[C@H](O[C@]3(C(=O)O)C[C@H](O)[C@@H](NC(C)=O)[C@H]([C@H](O)[C@H](O)CNC(=O)c4ccccc4)O3)[C@H]2O)[C@H]1NC(C)=O | 
610 | 1000 |  | COC(=O)[C@@H](NC(C)=O)[C@@H](C)O[C@H]1O[C@H](CO)[C@H](O)[C@H](O[C@@H]2O[C@H](CO)[C@H](O)[C@H](O[C@]3(C(=O)O)C[C@H](O)[C@@H](NC(C)=O)[C@H]([C@H](O)[C@H](O)CNC(=O)c4ccc(Cl)cc4)O3)[C@H]2O)[C@H]1NC(C)=O | 
79 | 130 |  | COC(=O)[C@@H](NC(C)=O)[C@@H](C)O[C@H]1O[C@H](CO)[C@H](O)[C@H](O[C@@H]2O[C@H](CO)[C@H](O)[C@H](O[C@]3(C(=O)O)C[C@H](O)[C@@H](NC(C)=O)[C@H]([C@H](O)[C@H](O)CNC(=O)c4ccc(F)cc4)O3)[C@H]2O)[C@H]1NC(C)=O | 
640 | 1000 |  | COC(=O)[C@@H](NC(C)=O)[C@@H](C)O[C@H]1O[C@H](CO[C@]2(C(=O)O)C[C@H](O)[C@@H](NC(C)=O)[C@H]([C@H](O)[C@H](O)CNC(=O)c3ccc(Cl)cc3)O2)[C@H](O)[C@H](O[C@@H]2O[C@H](CO)[C@H](O)[C@H](O)[C@H]2O)[C@H]1NC(C)=O | 
1100 | 1760 |  | COC(=O)[C@@H](NC(C)=O)[C@@H](C)O[C@H]1O[C@H](CO[C@]2(C(=O)O)C[C@H](O)[C@@H](NC(C)=O)[C@H]([C@H](O)[C@H](O)CNC(=O)c3ccc(F)cc3)O2)[C@H](O)[C@H](O[C@@H]2O[C@H](CO)[C@H](O)[C@H](O)[C@H]2O)[C@H]1NC(C)=O | 
